From the array DNA melting data of Ke et al. (doi:10.1101/2024.01.08.574731)

Tests used:
[1] = folding enthalpy; higher = less favourable; fluorescence melt of hairpins on a sequencing array, two-state fit; settings: sodium 0.088 M
In short: (§1)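 Hairpins were imaged by Cy3 fluorescence on a sequenced MiSeq flow cell with annealed Cy3 and quencher oligos, in 50 mM Na-HEPES pH 8.0, 25 mM NaCl, in 2.5 °C steps up to 60 °C. Bootstrapped two-state fits of normalised signals gave melting temperature and folding enthalpy. Four replicates were combined by inverse variance, and fitted temperatures were raised by 9.35 °C to match UV melts.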

[2] = melting temperature; fluorescence melt of hairpins on a sequencing array, two-state fit, raised by 9.35 °C to match UV melts; settings: sodium 0.088 M
In short: as §1

Sequence | folding enthalpy [1] | Tm [2]
GATCCACGCATGGATC ((((((....)))))) | -32.1 kcal/mol | 52.8 °C
GATCCACGGATGGATC ((((((....)))))) | -32.4 kcal/mol | 48.6 °C
GATCCACGTTGGATC ((((((...)))))) | -29.7 kcal/mol | 50.6 °C
GATCCACTCTTGGATC ((((((....)))))) | -35.1 kcal/mol | 51 °C
GATCCACTGCTGGATC ((((((....)))))) | -41.4 kcal/mol | 50.4 °C
GATCCACTGGTGGATC ((((((....)))))) | -39.4 kcal/mol | 59.1 °C
GATCCACTTATGGATC ((((((....)))))) | -42.9 kcal/mol | 50.8 °C
GATCCACTTCTGGATC ((((((....)))))) | -34.8 kcal/mol | 50.2 °C
GATCCACTTTGGATC ((((((...)))))) | -33.3 kcal/mol | 53.1 °C
GATCCAGACATGGATC ((((((....)))))) | -39.9 kcal/mol | 58 °C
GATCCAGACGTGGATC ((((((....)))))) | -45.1 kcal/mol | 53.2 °C
GATCCAGAGATGGATC ((((((....)))))) | -34.5 kcal/mol | 52.3 °C
GATCCAGATTTGGATC ((((((....)))))) | -30 kcal/mol | 50.4 °C
GATCCAGCATTGGATC ((((((....)))))) | -44.4 kcal/mol | 56 °C
GATCCAGCGCTGGATC ((((((....)))))) | -54.5 kcal/mol | 60.1 °C
GATCCAGCTATGGATC ((((((....)))))) | -33.5 kcal/mol | 58.8 °C
GATCCAGGAAACCGGATC (((((.(....).))))) | -33.3 kcal/mol | 45.7 °C
GATCCAGGCCTGGATC ((((((....)))))) | -54.9 kcal/mol | 60 °C
GATCCAGGCTTGGATC ((((((....)))))) | -43.8 kcal/mol | 54.8 °C
GATCCAGGGCTGGATC ((((((....)))))) | -38.3 kcal/mol | 52.4 °C
GATCCATAACTGGATC ((((((....)))))) | -33.9 kcal/mol | 48.1 °C
GATCCATAATTGGATC ((((((....)))))) | -39.7 kcal/mol | 50.7 °C
GATCCATAGGTGGATC ((((((....)))))) | -36 kcal/mol | 52 °C
GATCCATATGTGGATC ((((((....)))))) | -38.1 kcal/mol | 54.9 °C

Sequence | folding enthalpy [1] | Tm [2]
GATCCATCATTGGATC ((((((....)))))) | -35.8 kcal/mol | 51.4 °C
GATCCATCCATGGATC ((((((....)))))) | -43.4 kcal/mol | 55.8 °C
GATCCATCCGTGGATC ((((((....)))))) | -46.6 kcal/mol | 52.9 °C
GATCCATCTGTGGATC ((((((....)))))) | -36.4 kcal/mol | 54.3 °C
GATCCATGATTGGATC ((((((....)))))) | -38.4 kcal/mol | 51.9 °C
GATCCATGCGTGGATC ((((((....)))))) | -35.8 kcal/mol | 56.8 °C
GATCCATGTATGGATC ((((((....)))))) | -42.6 kcal/mol | 58 °C
GATCCATTCTTGGATC ((((((....)))))) | -42.1 kcal/mol | 54 °C
GATCCATTTATGGATC ((((((....)))))) | -44.2 kcal/mol | 60.8 °C
GATCCCAAAAGGGATC ((((((....)))))) | -27.9 kcal/mol | 59.3 °C
GATCCCAACGGGGATC ((((((....)))))) | -30.9 kcal/mol | 59.4 °C
GATCCCAAGGGGATC ((((((...)))))) | -35.8 kcal/mol | 66.6 °C
GATCCCACAGGGATC ((((((...)))))) | -33.1 kcal/mol | 67.1 °C
GATCCCACAGGGGATC ((((((....)))))) | -33.4 kcal/mol | 61.8 °C
GATCCCACATGGGATC ((((((....)))))) | -45.5 kcal/mol | 60.8 °C
GATCCCACGGGGATC ((((((...)))))) | -33.5 kcal/mol | 65.6 °C
GATCCCAGCGGGATC ((((((...)))))) | -37.9 kcal/mol | 68.9 °C
GATCCCAGTGGGGATC ((((((....)))))) | -32.7 kcal/mol | 62.3 °C
GATCCCATAGGGATC ((((((...)))))) | -36.9 kcal/mol | 67 °C
GATCCCATAGGGGATC ((((((....)))))) | -32.9 kcal/mol | 60.4 °C
GATCCCATCAGGGATC ((((((....)))))) | -36.3 kcal/mol | 65.7 °C
GATCCCATCCGGGATC ((((((....)))))) | -36.8 kcal/mol | 64.2 °C
GATCCCATCGGGATC ((((((...)))))) | -36.5 kcal/mol | 67.4 °C
GATCCCATTAGGGATC ((((((....)))))) | -36.5 kcal/mol | 63 °C

Sequence | folding enthalpy [1] | Tm [2]
GATCCCATTCGGGATC ((((((....)))))) | -38.7 kcal/mol | 62.1 °C
GATCCCATTTGGGATC ((((((....)))))) | -37 kcal/mol | 66.1 °C
GATCCCCAACGGGATC ((((((....)))))) | -29.7 kcal/mol | 57.2 °C
GATCCCCAAGGGGATC ((((((....)))))) | -37.4 kcal/mol | 65 °C
GATCCCCACGGGGATC ((((((....)))))) | -36.2 kcal/mol | 66.4 °C
GATCCCCAGGGGATC ((((((...)))))) | -33.1 kcal/mol | 61.9 °C
GATCCCCATAGGGATC ((((((....)))))) | -41.1 kcal/mol | 62.8 °C
GATCCCCCCCGGGATC ((((((....)))))) | -38.5 kcal/mol | 57.2 °C
GATCCCCCGAGGGATC ((((((....)))))) | -34.6 kcal/mol | 62.1 °C
GATCCCCCGCGGGATC ((((((....)))))) | -34.2 kcal/mol | 57.2 °C
GATCCCCCGGGGATC ((((((...)))))) | -31.5 kcal/mol | 64.8 °C
GATCCCCCGTGGGATC ((((((....)))))) | -36.7 kcal/mol | 60.5 °C
GATCCCCCTGGGATC ((((((...)))))) | -38.4 kcal/mol | 62.1 °C
GATCCCCGAAAGGGAATC (((.(((....))).))) | -21.8 kcal/mol | 44.9 °C
GATCCCCGAAAGGGATC (((.(((....)))))) | -29.8 kcal/mol | 56.2 °C
GATCCCCGAAAGGGTATC (((.(((....))).))) | -21.1 kcal/mol | 42.2 °C
GATCCCCGCCGGGATC ((((((....)))))) | -40.3 kcal/mol | 57.7 °C
GATCCCCGCTGGGATC ((((((....)))))) | -32.9 kcal/mol | 61.8 °C
GATCCCCGGAGGGATC ((((((....)))))) | -19.2 kcal/mol | 59.5 °C
GATCCCCTAGGGGATC ((((((....)))))) | -44.1 kcal/mol | 66.6 °C
GATCCCCTGGGGGATC ((((((....)))))) | -36.4 kcal/mol | 66.6 °C
GATCCCGAAAGGGTATC ((((((....))).))) | -15.8 kcal/mol | 45.5 °C
GATCCCGCATGGGATC ((((((....)))))) | -32.9 kcal/mol | 68 °C
GATCCCGCGTGGGATC ((((((....)))))) | -38.4 kcal/mol | 59.9 °C

Sequence | folding enthalpy [1] | Tm [2]
GATCCCGCTGGGGATC ((((((....)))))) | -36.9 kcal/mol | 60.8 °C
GATCCCGGGTGGGATC ((((((....)))))) | -36 kcal/mol | 60.3 °C
GATCCCGGTCGGGATC ((((((....)))))) | -35.5 kcal/mol | 66.1 °C
GATCCCGGTTGGGATC ((((((....)))))) | -32.4 kcal/mol | 65.2 °C
GATCCCGTCGGGGATC ((((((....)))))) | -35.1 kcal/mol | 64.1 °C
GATCCCTAAAGGGATC ((((((....)))))) | -36.5 kcal/mol | 60.6 °C
GATCCCTAACGGGATC ((((((....)))))) | -39.7 kcal/mol | 57.6 °C
GATCCCTACGGGATC ((((((...)))))) | -32.5 kcal/mol | 67.9 °C
GATCCCTATGGGGATC ((((((....)))))) | -31.3 kcal/mol | 65.5 °C
GATCCCTCCCGGGATC ((((((....)))))) | -40.5 kcal/mol | 61.4 °C
GATCCCTCGCGGGATC ((((((....)))))) | -39.1 kcal/mol | 59.6 °C
GATCCCTCTTGGGATC ((((((....)))))) | -36.8 kcal/mol | 63.7 °C
GATCCCTGTCGGGATC ((((((....)))))) | -35 kcal/mol | 60 °C
GATCCCTGTGGGATC ((((((...)))))) | -35 kcal/mol | 66.7 °C
GATCCCTTACGGGATC ((((((....)))))) | -38.9 kcal/mol | 61.5 °C
GATCCCTTAGGGATC ((((((...)))))) | -38.3 kcal/mol | 66.1 °C
GATCCCTTGGGGGATC ((((((....)))))) | -46.9 kcal/mol | 60.1 °C
GATCCGAAAGGATC (((((....))))) | -29.5 kcal/mol | 66.8 °C
GATCCGAACTCGGATC ((((((....)))))) | -40.9 kcal/mol | 56.4 °C
GATCCGAATCCGGATC ((((((....)))))) | -38.5 kcal/mol | 55.8 °C
GATCCGAATCGGATC ((((((...)))))) | -36 kcal/mol | 55 °C
GATCCGAATTCGGATC ((((((....)))))) | -43.3 kcal/mol | 60.2 °C
GATCCGACCACGGATC ((((((....)))))) | -36.9 kcal/mol | 61.3 °C
GATCCGACCCCGGATC ((((((....)))))) | -42.1 kcal/mol | 54.4 °C
